The results in this text go back to ChEMBL document CHEMBL4619779, “Tideglusib and Its Analogues As Inhibitors of Staphylococcus aureus SrtA” (J Med Chem, 2020).

Assay [1] has as its target T1, Sortase A (Staphylococcus aureus, UniProt Q9S446, DELTAN24). The experiment in a line: Inhibition of Staphylococcus aureus SrtA delta N24 mutant expressed in Escherichia coli BL21 (DE3) using Abz-LPATG-Dnp substrate incubated for 20 mins by FRET-based assay. The gist of the method: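 His-tagged SrtAΔN24 (1 µM) was preincubated 20 min at rt with compound (0.2–100 µM) in 50 mM Tris-HCl pH 7.5, 150 mM NaCl, 5 mM CaCl2. Abz-LPATG-Dnp was added at 10 µM and fluorescence (ex 309 / em 420 nm) was read each minute for 20 min. IC50 came from a sigmoidal fit. Technical triplicates, three independent experiments.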

For assay [2], the target named is T1, Sortase A. The experiment in a line: Inhibition of Staphylococcus aureus SrtA delta N24 mutant expressed in Escherichia coli BL21 (DE3) assessed as reduction in IsdA (64 to 323 residues) transpeptidation incubated for 20 mins by SDS-PAGE analysis. The gist of the method: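 His-tagged SrtAΔN24 (100 µg) was preincubated 20 min at rt with compound (1–25 µM) in 50 mM Tris-HCl pH 7.5, 150 mM NaCl, 5 mM CaCl2. IsdA64-323 (150 µg) and 3 mM Gly3 were then added for 1.5 hr at 37 °C. […] Three independent experiments.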

The test system of another assay is Staphylococcus aureus. The experiment in a line: Antibacterial activity against Staphylococcus aureus subsp. aureus str. Newman assessed as reduction in bacterial growth incubated for 24 hrs. In kind it is functional. Summed up: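 Overnight culture diluted 1:1000 in TSB, grown to A600 0.6-0.8, then diluted 1:400 in TSB. Aliquots incubated with the compound at a range of concentrations. A600 read every 1 hr for 24 hr to build growth curves. Technical triplicates per point; three independent experiments.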

The subject of assay [3] is Sortase A (Staphylococcus aureus), Q9S446 [UNDEFINED MUTATION]. The experiment in a line: Inhibition of SrtA delta N24 mutant in Staphylococcus aureus subsp. aureus str. Newman reduction in abundance of anchored SpA at 100 uM by FITC-labeled human IgG fluorescence based assay. The gist of the method:
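Newman wild type and ΔsrtA were diluted 1:1000 in TSB and grown at 37 °C with inhibitor until A600 reached 1.0. Cells were PBS-washed, labelled with FITC-human IgG for 30 min at rt, and washed again before fluorescence was read. Triplicate wells, three independent experiments, unpaired two-tailed t-test.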

Converted amounts (≈) assume the structure as drawn. The source made the active and inactive calls. The rule behind the calls is not given here. Where only a bound is given, the exact number is not on record here.

Consider `CC(C)n1c(=O)sn(CCc2ccccc2)c1=O`, for which the IC50 (usually the concentration that gives 50% inhibition) at Sortase A [1] is greater than 100 µM; on Sortase A [2] it was greater than 50 µM. Also, in the assay on Staphylococcus aureus, the minimal inhibitory concentration (MIC) (in general, the lowest concentration that inhibits growth of the organism) came out at 25 mg/L (≈ 94.6 µM).

On to `O=c1sn(CCc2ccccc2)c(=O)n1Cc1ccccc1`, for which the values for the concentration for half-maximal inhibition (IC50) at Sortase A [1] and on Sortase A [2] were 10.1 µM and 42.7 µM, respectively. The minimum inhibitory concentration (MIC) with Staphylococcus aureus was 12.5 mg/L (≈ 40 µM).

Regarding `O=c1sn(Cc2ccccc2)c(=O)n1CCCl`, the half-inhibitory concentration (IC50) at Sortase A [1] was determined as 2 µM; at Sortase A [2], 16.7 µM. Moreover, the MIC in the assay with Staphylococcus aureus is 25 mg/L (≈ 92.3 µM).

With `Cc1ccc(Cn2c(=O)sn(-c3cccc4ccccc34)c2=O)cc1`, the half-maximal inhibitory concentration (IC50) at Sortase A [1] stood at 1.2 µM; on Sortase A [2], 12.6 µM. Moreover, the MIC in the assay on Staphylococcus aureus is 100 mg/L (≈ 287 µM).

As for `O=c1sn(CCc2ccccc2)c(=O)n1C1CCCCC1`, the concentration for half-maximal inhibition (IC50) against Sortase A [1] was greater than 100 µM; at Sortase A [2], greater than 50 µM. Besides, the MIC with Staphylococcus aureus stood at 12.5 mg/L (≈ 41.1 µM).

`Cc1noc(C)c1-n1sc(=O)n(C(C)C)c1=O`: the IC50 on Sortase A [1] is 12.6 µM; at Sortase A [2], greater than 50 µM. Moreover, the MIC with Staphylococcus aureus is greater than 100 mg/L.

In the case of `Cc1ccc(Cn2c(=O)sn(-c3c(C)noc3C)c2=O)cc1`, the IC50 at Sortase A [1] was found to be 1.1 µM; on Sortase A [2], 4.7 µM. The minimum inhibitory concentration (MIC) with Staphylococcus aureus is greater than 100 mg/L.

Turning to `CCn1c(=O)sn(-c2cccc3ccccc23)c1=O`, the IC50 was 0.7 µM on Sortase A [1] and 8.2 µM on Sortase A [2]. The MIC in the assay on Staphylococcus aureus is greater than 100 mg/L.

On to `O=c1sn(-c2cccc3ccccc23)c(=O)n1Cc1ccccc1O`, for which the IC50 stood at 1.3 µM against Sortase A [1] and 32.2 µM on Sortase A [2]. For the same compound, in the assay on Staphylococcus aureus, the MIC was greater than 100 mg/L.

Take `Cc1ccc(Cn2c(=O)sn(Cc3ccccc3)c2=O)cc1`: the IC50 on Sortase A [1] was found to be 5.1 µM; at Sortase A [2], 35.7 µM. In the assay with Staphylococcus aureus, the MIC amounted to 12.5 mg/L (≈ 40 µM).

Turning to `CCn1sc(=O)n(Cc2ccc(Cl)cc2)c1=O`, the concentration for half-maximal inhibition (IC50) at Sortase A [1] is 8.7 µM; on Sortase A [2], greater than 50 µM. Further, the minimal inhibitory concentration (MIC) in the assay with Staphylococcus aureus stood at 6.2 mg/L (≈ 22.9 µM).

As to `O=c1sn(-c2cccc3ccccc23)c(=O)n1CCc1ccccc1`, the half-inhibitory concentration (IC50) at Sortase A [1] worked out at 0.6 µM; on Sortase A [2], 27.5 µM. In addition, in the assay on Staphylococcus aureus, the MIC was greater than 100 mg/L.

On to `CCCCn1c(=O)sn(-c2c(C)noc2C)c1=O`, for which the values for the concentration for half-maximal inhibition (IC50) on Sortase A [1] and at Sortase A [2] were 1.1 µM and 4.1 µM, respectively. Besides, the MIC in the assay on Staphylococcus aureus was greater than 100 mg/L.

Turning to `Cn1c(=O)sn(-c2cccc3ccccc23)c1=O`, the concentration for half-maximal inhibition (IC50) against Sortase A [1] was found to be 0.8 µM; on Sortase A [2], 8 µM. In addition, the MIC with Staphylococcus aureus was 100 mg/L (≈ 387 µM).

With `CCCCn1c(=O)sn(Cc2ccccc2)c1=O`, the concentration for half-maximal inhibition (IC50) came to 8.4 µM on Sortase A [1] and 21.2 µM at Sortase A [2]. Besides, the MIC with Staphylococcus aureus was 6.2 mg/L (≈ 23.5 µM).

Consider `CCn1c(=O)sn(-c2c(C)noc2C)c1=O`, for which the half-inhibitory concentration (IC50) stood at 1.5 µM on Sortase A [1] and 6.3 µM on Sortase A [2]. Moreover, the MIC with Staphylococcus aureus was greater than 100 mg/L.

`O=c1sn(-c2cccc3ccccc23)c(=O)n1Cc1ccc(O)cc1`: the figures for the IC50 against Sortase A [1] and at Sortase A [2] were 2.6 µM and 4.7 µM, respectively. The minimum inhibitory concentration (MIC) with Staphylococcus aureus amounted to 100 mg/L (≈ 285 µM).

As to `O=c1sn(Cc2ccccc2)c(=O)n1Cc1ccc(Cl)c(Cl)c1`, the IC50 against Sortase A [1] is 2.9 µM; on Sortase A [2], 19.7 µM. Also, in the assay with Staphylococcus aureus, the MIC was determined as 12.5 mg/L (≈ 34 µM).

`Cc1noc(C)c1-n1sc(=O)n(Cc2ccc(Cl)c(Cl)c2)c1=O`: the IC50 on Sortase A [1] turned out to be 0.9 µM; at Sortase A [2], 3.4 µM. Also, the minimum inhibitory concentration (MIC) with Staphylococcus aureus was greater than 100 mg/L.

On to `Cn1c(=O)sn(Cc2ccccc2)c1=O`, for which the concentration for half-maximal inhibition (IC50) was 3.5 µM at Sortase A [1] and 23.6 µM at Sortase A [2]. Besides, the MIC with Staphylococcus aureus turned out to be 12.5 mg/L (≈ 56.2 µM).

On to `CC(C)n1c(=O)sn(Cc2ccccc2)c1=O`, for which the IC50 at Sortase A [1] was greater than 100 µM; at Sortase A [2] it was greater than 50 µM. For the same compound, the MIC with Staphylococcus aureus amounted to 6.2 mg/L (≈ 24.8 µM).

Consider `Cc1noc(C)c1-n1sc(=O)n(Cc2ccc(Cl)cc2)c1=O`, for which the IC50 against Sortase A [1] was 1 µM; on Sortase A [2], 4.1 µM. For the same compound, the MIC with Staphylococcus aureus is greater than 100 mg/L.

Turning to `Cc1noc(C)c1-n1sc(=O)n(Cc2ccccc2Cl)c1=O`, the values for the 50% inhibitory concentration (IC50) against Sortase A [1] and on Sortase A [2] were 0.6 µM and 3.7 µM, respectively. In the assay with Staphylococcus aureus, the MIC was greater than 100 mg/L.

For the compound `O=c1sn(Cc2ccccc2)c(=O)n1Cc1ccccc1Cl`, the 50% inhibitory concentration (IC50) against Sortase A [1] amounted to 3.4 µM; on Sortase A [2], 28 µM. In the assay with Staphylococcus aureus, the minimum inhibitory concentration (MIC) is 12.5 mg/L (≈ 37.6 µM).

In the case of `O=c1sn(Cc2ccccc2)c(=O)n1-c1cccc(F)c1`, the results for the IC50 on Sortase A [1] and at Sortase A [2] were greater than 100 µM and greater than 50 µM, respectively. Moreover, the MIC in the assay with Staphylococcus aureus turned out to be 12.5 mg/L (≈ 41.3 µM).

On to `COc1ccc(Cn2c(=O)sn(-c3c(C)noc3C)c2=O)cc1`, for which the IC50 was determined as 1.2 µM against Sortase A [1] and 5 µM on Sortase A [2]. Moreover, the MIC in the assay with Staphylococcus aureus is greater than 100 mg/L.

Regarding `O=c1sn(-c2cccc3ccccc23)c(=O)n1Cc1cccc(O)c1`, the IC50 is 1.6 µM on Sortase A [1] and 9.2 µM on Sortase A [2]. Also, the minimum inhibitory concentration (MIC) with Staphylococcus aureus was greater than 100 mg/L.

In the case of `O=c1sn(-c2cccc3c2CCC3)c(=O)n1Cc1ccccc1`, the values for the 50% inhibitory concentration (IC50) against Sortase A [1] and on Sortase A [2] were 4.4 µM and 45.6 µM, respectively. The MIC with Staphylococcus aureus is greater than 100 mg/L.

Consider `O=c1sn(-c2cccc3ccccc23)c(=O)n1Cc1ccc(F)cc1`, for which the IC50 at Sortase A [1] came to 4.1 µM; at Sortase A [2] it was 5.9 µM. Moreover, the MIC with Staphylococcus aureus was determined as 100 mg/L (≈ 284 µM).

On to `CCCNC1=C(c2ccccc2)C(=O)C2C(/C=C/S(=O)(=O)c3ccccc3)=CC=CC2C1=O` (stereo not drawn), for which the inhibition result in assay [3] was “inactive”.

As to `O=c1sn(Cc2ccccc2)c(=O)n1Cc1ccccc1`, the 50% inhibitory concentration (IC50) against Sortase A [1] was found to be 7 µM; on Sortase A [2], 12.9 µM. Also, the MIC with Staphylococcus aureus is 12.5 mg/L (≈ 41.9 µM).

Take `CCn1sc(=O)n(Cc2ccc(C)cc2)c1=O`: the values for the IC50 against Sortase A [1] and on Sortase A [2] were 16.7 µM and greater than 50 µM, respectively. Further, the MIC with Staphylococcus aureus turned out to be 6.2 mg/L (≈ 24.8 µM).

Turning to `CCCCn1sc(=O)n(CCCC)c1=O`, the half-maximal inhibitory concentration (IC50) against Sortase A [1] is 43.9 µM; at Sortase A [2] it was greater than 50 µM. The MIC in the assay with Staphylococcus aureus was determined as 3.1 mg/L (≈ 13.5 µM).

Take `O=c1sn(-c2cccc3ccccc23)c(=O)n1Cc1ccc(Cl)c(Cl)c1`: the half-inhibitory concentration (IC50) stood at 0.9 µM on Sortase A [1] and 14.4 µM at Sortase A [2]. Further, the MIC in the assay with Staphylococcus aureus was 50 mg/L (≈ 124 µM).

In the case of `O=c1sn(C2CCCC2)c(=O)n1C1CCCCC1`, the IC50 at Sortase A [1] is 10.2 µM; on Sortase A [2], greater than 50 µM. In addition, in the assay on Staphylococcus aureus, the MIC worked out at 6.2 mg/L (≈ 23.1 µM).

For `O=c1sn(-c2cccc3ccccc23)c(=O)n1Cc1ccc(Cl)cc1`, the IC50 at Sortase A [1] amounted to 0.7 µM; at Sortase A [2], 23.1 µM. The MIC in the assay with Staphylococcus aureus turned out to be 100 mg/L (≈ 271 µM).

For the compound `CCn1sc(=O)n(CCc2ccccc2)c1=O`, the IC50 at Sortase A [1] is 16.3 µM; at Sortase A [2], greater than 50 µM. Moreover, the MIC in the assay with Staphylococcus aureus is 6.2 mg/L (≈ 24.8 µM).

On to `CCCCn1c(=O)sn(-c2cccc3ccccc23)c1=O`, for which the IC50 came to 0.9 µM against Sortase A [1] and 12.6 µM at Sortase A [2]. For the same compound, the minimal inhibitory concentration (MIC) in the assay on Staphylococcus aureus is 100 mg/L (≈ 333 µM).

`O=c1sn(-c2cccc3c2OCO3)c(=O)n1Cc1ccccc1`: the half-maximal inhibitory concentration (IC50) at Sortase A [1] came to 3.4 µM; at Sortase A [2] it was 4.7 µM. Also, the MIC in the assay with Staphylococcus aureus is greater than 100 mg/L.

Turning to `O=c1sn(-c2cccc3c2CCCC3)c(=O)n1Cc1ccccc1`, the concentration for half-maximal inhibition (IC50) is 6 µM against Sortase A [1] and 31.9 µM on Sortase A [2]. For the same compound, the MIC with Staphylococcus aureus turned out to be 50 mg/L (≈ 148 µM).
